Data reported in ChEMBL document CHEMBL4152192, “Synthesis and anticancer activity evaluation of novel azacalix[2]arene[2]pyrimidines” (Eur J Med Chem, 2018).
Each block holds one compound with its values, some of them ahead of it. The source made the active and inactive calls. The calls are words filed in the database; no cut-off is given here.

Key:
MCF7 [1] = experiment: Induction of apoptosis in human MCF7 cells assessed as late apoptotic cells at 0.6 uM after 24 hrs by Annexin V-FITC/propidium iodide staining-based flow cytometric analysis (reference value: 1.22%); assay type: functional
MCF7 [2] = experiment: Induction of apoptosis in human MCF7 cells assessed as late apoptotic cells at 0.3 uM after 24 hrs by Annexin V-FITC/propidium iodide staining-based flow cytometric analysis (reference value: 1.22%); assay type: functional
MCF7 [3] = experiment: Cell cycle arrest in human MCF7 cells assessed as accumulation of cells G1 phase at 0.6 uM after 24 hrs by propidium iodide/RNase A staining-based flow cytometric analysis (reference value: 60.6%); assay type: functional
MCF7 [4] = experiment: Induction of apoptosis in human MCF7 cells assessed as improved staining brightness at 0.3 to 1.2 uM after 24 hrs by Hoechst 33342 staining-based fluorescence microscopic analysis; assay type: functional, cell-based
Outline: (§1)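 MCF7 exposed to 0.3, 0.6 or 1.2 µM for 24 h, then stained with 5 µg/mL Hoechst 33342 for 20 min at 37 °C under 5% CO₂. Nuclear morphology (brightness, chromatin condensation, fragmentation) examined by fluorescence microscopy at ×100.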

MCF7 [5] = experiment: Cell cycle arrest in human MCF7 cells assessed as accumulation of cells G2 phase at 0.6 uM after 24 hrs by propidium iodide/RNase A staining-based flow cytometric analysis (reference value: 35.08%); assay type: functional
MCF7 [6] = experiment: Cell cycle arrest in human MCF7 cells assessed as accumulation of cells S phase at 0.6 uM after 24 hrs by propidium iodide/RNase A staining-based flow cytometric analysis (reference value: 6.75%); assay type: functional
MCF7 [7] = experiment: Induction of apoptosis in human MCF7 cells assessed as necrotic cells at 0.6 uM after 24 hrs by Annexin V-FITC/propidium iodide staining-based flow cytometric analysis (reference value: 0.426%); assay type: functional
MCF7 [8] = experiment: Cell cycle arrest in human MCF7 cells assessed as accumulation of cells S phase after 24 hrs by propidium iodide/RNase A staining-based flow cytometric analysis; assay type: functional
A549 = experiment: Antiproliferative activity against human A549 cells after 72 hrs by CCK-8 assay; assay type: functional, cell-based; conditions: A549, 72 h
Outline: (§2)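 Cells seeded at 5 × 10³/well; A549, MCF7 and SH-SY5Y grown in DMEM, CNE and L-02 in RPMI-1640 (10% FBS, pen/strep, 37 °C, 5% CO₂). Compounds in DMSO, diluted in medium; 72 h exposure versus DMSO vehicle. CCK-8 absorbance read at 450 nm; viability taken as treated/control absorbance, IC₅₀ from curve fit. Triplicate wells, three independent experiments.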

MCF7 [9] = experiment: Cell cycle arrest in human MCF7 cells assessed as accumulation of cells S phase at 0.3 uM after 24 hrs by propidium iodide/RNase A staining-based flow cytometric analysis (reference value: 6.75%); assay type: functional
MCF7 [10] = experiment: Antiproliferative activity against human MCF7 cells after 72 hrs by CCK-8 assay; assay type: functional, cell-based; conditions: MCF7, 72 h; outline: as §2
MCF7 [11] = experiment: Cell cycle arrest in human MCF7 cells assessed as accumulation of cells G2 phase at 1.2 uM after 24 hrs by propidium iodide/RNase A staining-based flow cytometric analysis (reference value: 35.08%); assay type: functional
MCF7 [12] = experiment: Induction of apoptosis in human MCF7 cells assessed as early apoptotic cells at 0.3 uM after 24 hrs by Annexin V-FITC/propidium iodide staining-based flow cytometric analysis (reference value: 0.816%); assay type: functional
MCF7 [13] = experiment: Cell cycle arrest in human MCF7 cells assessed as accumulation of cells G1 phase at 1.2 uM after 24 hrs by propidium iodide/RNase A staining-based flow cytometric analysis (reference value: 60.6%); assay type: functional
MCF7 [14] = experiment: Induction of apoptosis in human MCF7 cells assessed as nuclear condensation at 0.3 to 1.2 uM after 24 hrs by Hoechst 33342 staining-based fluorescence microscopic analysis; assay type: functional, cell-based; outline: as §1
MCF7 [15] = experiment: Induction of apoptosis in human MCF7 cells assessed as necrotic cells at 1.2 uM after 24 hrs by Annexin V-FITC/propidium iodide staining-based flow cytometric analysis (reference value: 0.426%); assay type: functional
L02 = experiment: Antiproliferative activity against human L02 cells after 72 hrs by CCK-8 assay; assay type: cell-based; conditions: L02, 72 h; outline: as §2
MCF7 [16] = experiment: Induction of apoptosis in human MCF7 cells assessed as nuclear fragmentation at 0.3 to 1.2 uM after 24 hrs by Hoechst 33342 staining-based fluorescence microscopic analysis; assay type: functional, cell-based; outline: as §1
MCF7 [17] = experiment: Induction of apoptosis in human MCF7 cells assessed as viable cells at 1.2 uM after 24 hrs by Annexin V-FITC/propidium iodide staining-based flow cytometric analysis (reference value: 97.5%); assay type: functional; conditions: MCF7, 24 h, read-out: Activity
MCF7 [18] = experiment: Induction of apoptosis in human MCF7 cells assessed as necrotic cells at 0.3 uM after 24 hrs by Annexin V-FITC/propidium iodide staining-based flow cytometric analysis (reference value: 0.426%); assay type: functional
MCF7 [19] = experiment: Cell cycle arrest in human MCF7 cells assessed as accumulation of cells G2 phase at 0.3 uM after 24 hrs by propidium iodide/RNase A staining-based flow cytometric analysis (reference value: 35.08%); assay type: functional
CNE = experiment: Antiproliferative activity against human CNE cells after 72 hrs by CCK-8 assay; assay type: functional, cell-based; outline: as §2
MCF7 [20] = experiment: Induction of apoptosis in human MCF7 cells assessed as viable cells at 0.6 uM after 24 hrs by Annexin V-FITC/propidium iodide staining-based flow cytometric analysis (reference value: 97.5%); assay type: functional; conditions: MCF7, 24 h, read-out: Activity
MCF7 [21] = experiment: Cell cycle arrest in human MCF7 cells assessed as accumulation of cells S phase at 1.2 uM after 24 hrs by propidium iodide/RNase A staining-based flow cytometric analysis (reference value: 6.75%); assay type: functional
MCF7 [22] = experiment: Induction of apoptosis in human MCF7 cells assessed as increase in caspase9 activation at 0.3 to 1.2 uM after 72 hrs by Western blot analysis; assay type: functional, cell-based
Outline: (§3)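 MCF7 exposed to 0.3, 0.6 or 1.2 µM for 72 h. Total protein (30 µg, BCA-quantified) run on SDS-PAGE and transferred to PVDF. Membranes blocked in 5% milk/TBS-0.05% Tween 20 for 2 h at room temperature, probed overnight at 4 °C with anti-cleaved caspase-3, caspase-9 and β-actin (loading control), then HRP anti-rabbit IgG; ECL detection.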

MCF7 [23] = experiment: Cell cycle arrest in human MCF7 cells assessed as accumulation of cells G1 phase at 0.3 uM after 24 hrs by propidium iodide/RNase A staining-based flow cytometric analysis (reference value: 60.6%); assay type: functional
MCF7 [24] = experiment: Induction of apoptosis in human MCF7 cells assessed as late apoptotic cells at 1.2 uM after 24 hrs by Annexin V-FITC/propidium iodide staining-based flow cytometric analysis (reference value: 1.22%); assay type: functional
MCF7 [25] = experiment: Induction of apoptosis in human MCF7 cells assessed as early apoptotic cells at 0.6 uM after 24 hrs by Annexin V-FITC/propidium iodide staining-based flow cytometric analysis (reference value: 0.816%); assay type: functional
SH-SY5Y = experiment: Antiproliferative activity against human SH-SY5Y cells after 72 hrs by CCK-8 assay; assay type: functional, cell-based; outline: as §2
MCF7 [26] = experiment: Induction of apoptosis in human MCF7 cells assessed as early apoptotic cells at 1.2 uM after 24 hrs by Annexin V-FITC/propidium iodide staining-based flow cytometric analysis (reference value: 0.816%); assay type: functional
MCF7 [27] = experiment: Induction of apoptosis in human MCF7 cells assessed as increase in caspase3 activation at 0.3 to 1.2 uM after 72 hrs by Western blot analysis; assay type: functional, cell-based; outline: as §3
MCF7 [28] = experiment: Induction of apoptosis in human MCF7 cells assessed as viable cells at 0.3 uM after 24 hrs by Annexin V-FITC/propidium iodide staining-based flow cytometric analysis (reference value: 97.5%); assay type: functional; conditions: MCF7, 24 h, read-out: Activity

SMILES: c1cc2nc(n1)Nc1cc(cc(N3CCCC3)c1)Nc1ccnc(n1)Nc1cc(cc(N3CCCC3)c1)N2
Activity (MCF7 [1]): 2.86%
Activity (MCF7 [2]): 1.35%
Activity (MCF7 [3]): 56.54%
Activity (MCF7 [4]): Active
Activity (MCF7 [5]): 25.13%
Activity (MCF7 [6]): 17.49%
Activity (MCF7 [7]): 0.197%
Activity (MCF7 [8]): Dose-dependent effect
IC50 (A549): 0.94 µM
Activity (MCF7 [9]): 11.54%
IC50 (MCF7 [10]): 0.58 µM
Activity (MCF7 [11]): 7.88%
Activity (MCF7 [12]): 5.76%
Activity (MCF7 [13]): 52.9%
Activity (MCF7 [14]): Active
Activity (MCF7 [15]): 0.232%
IC50 (L02): 25.6 µM
Activity (MCF7 [16]): Active
viability at 1.2 µM (MCF7 [17]): 69.1%
Activity (MCF7 [18]): 0.148%
Activity (MCF7 [19]): 34.8%
IC50 (CNE): 46.5 µM
viability at 0.6 µM (MCF7 [20]): 73.8%
Activity (MCF7 [21]): 38.08%
Activity (MCF7 [22]): Active
Activity (MCF7 [23]): 55.71%
Activity (MCF7 [24]): 4.2%
Activity (MCF7 [25]): 23.2%
IC50 (SH-SY5Y): 1.82 µM
Activity (MCF7 [26]): 26.6%
Activity (MCF7 [27]): Active
viability at 0.3 µM (MCF7 [28]): 92.7%

SMILES: c1cc2cc(c1)Nc1nccc(n1)Nc1cccc(c1)Nc1nccc(n1)N2
IC50 (A549): > 50 µM
IC50 (MCF7 [10]): > 50 µM
IC50 (L02): > 50 µM
IC50 (CNE): > 50 µM
IC50 (SH-SY5Y): > 50 µM

SMILES: CC(C)S(=O)(=O)c1ccc2cc1Nc1ncc(Cl)c(n1)Nc1ccc(S(=O)(=O)C(C)C)c(c1)Nc1ncc(Cl)c(n1)N2
IC50 (A549): > 50 µM
IC50 (MCF7 [10]): > 50 µM
IC50 (L02): > 50 µM
IC50 (CNE): > 50 µM
IC50 (SH-SY5Y): > 50 µM

SMILES: COc1cccc2c1C(=O)c1c(O)c3c(c(O)c1C2=O)C[C@@](O)(C(=O)CO)C[C@@H]3O[C@H]1C[C@H](N)[C@H](O)[C@H](C)O1 [DOXORUBICIN]
IC50 (A549): 0.63 µM
IC50 (MCF7 [10]): 0.48 µM
IC50 (L02): 0.88 µM
IC50 (CNE): 0.22 µM
IC50 (SH-SY5Y): 0.89 µM

SMILES: Fc1cnc2nc1Nc1cccc(c1)Nc1ncc(Cl)c(n1)Nc1cccc(c1)N2
IC50 (A549): > 50 µM
IC50 (MCF7 [10]): > 50 µM
IC50 (L02): > 50 µM
IC50 (CNE): > 50 µM
IC50 (SH-SY5Y): > 50 µM

SMILES: Cc1cnc2nc1Nc1cccc(c1)Nc1ncc(C)c(n1)Nc1cccc(c1)N2
IC50 (A549): 7.42 µM
IC50 (MCF7 [10]): 18.8 µM
IC50 (L02): 9.89 µM
IC50 (CNE): 23.7 µM
IC50 (SH-SY5Y): 17.5 µM

SMILES: FC(F)(F)c1cc2cc(c1)Nc1nccc(n1)Nc1cc(cc(C(F)(F)F)c1)Nc1nccc(n1)N2
IC50 (A549): 2.05 µM
IC50 (MCF7 [10]): 5.38 µM
IC50 (L02): 20.4 µM
IC50 (CNE): 15.6 µM
IC50 (SH-SY5Y): 1.43 µM

SMILES: Fc1cnc2nc1Nc1cc(cc(C(F)(F)F)c1)Nc1ncc(F)c(n1)Nc1cc(cc(C(F)(F)F)c1)N2
IC50 (A549): > 50 µM
IC50 (MCF7 [10]): > 50 µM
IC50 (L02): > 50 µM
IC50 (CNE): > 50 µM
IC50 (SH-SY5Y): > 50 µM

Now from value to compound, other results behind:

IC50 (A549): > 50 µM
IC50 (MCF7 [10]): > 50 µM
IC50 (SH-SY5Y): > 50 µM
SMILES: c1cc2nc(n1)Nc1cc(cc(N3CCOCC3)c1)Nc1ccnc(n1)Nc1cc(cc(N3CCOCC3)c1)N2
IC50 (L02): > 50 µM
IC50 (CNE): > 50 µM

IC50 (A549): 4.25 µM
IC50 (MCF7 [10]): 4.9 µM
IC50 (SH-SY5Y): 7.21 µM
SMILES: Cc1cnc2nc1Nc1cc(cc(N3CCCC3)c1)Nc1ncc(C)c(n1)Nc1cc(cc(N3CCCC3)c1)N2
IC50 (L02): 30.8 µM
IC50 (CNE): > 50 µM

IC50 (A549): > 50 µM
IC50 (MCF7 [10]): > 50 µM
IC50 (SH-SY5Y): > 50 µM
SMILES: Clc1cnc2nc1Nc1cccc(c1)Nc1ncc(Cl)c(n1)Nc1cccc(c1)N2
IC50 (L02): > 50 µM
IC50 (CNE): > 50 µM
